{
  "source": "ChEMBL document CHEMBL4052819",
  "about": "(2017)",
  "key": {"[1]": {"system": "Klebsiella pneumoniae", "test": "Bactericidal activity against Klebsiella pneumoniae ATCC 13883", "assay_type": "functional", "details": "read-out: MBC99.9", "summary_of_the_method": "(§1)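 MBC from MIC plates at end point: 50 μL from each well with no visible growth plated on tryptic soy agar and counted. MBC taken as lowest concentration giving ≥99.9% fall in viable count relative to initial inoculum. Three independent experiments, one replicate each.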"}, "[2]": {"system": "Pseudomonas aeruginosa", "test": "Bactericidal activity against Pseudomonas aeruginosa ATCC 27853 at 8 ug/ml after 2 hrs by time-kill assay relative to control", "assay_type": "functional", "summary_of_the_method": "(§2)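 Time-kill at 8, 16 and 32 μg/mL; survivors counted on tryptic soy agar at 0, 2, 4, 6 and 24 h. Three independent experiments, one replicate each.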"}, "[3]": {"system": "Staphylococcus aureus", "test": "Induction of cytoplasmic membrane damage in Staphylococcus aureus ATCC 29213 assessed as intracellular potassium ion release at 32 to 64 ug/ml by PBFI probe-based fluorescence assay", "assay_type": "functional, cell-based", "summary_of_the_method": "(§3)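 Mid-log cells washed and suspended in 5 mM HEPES pH 7.2 + 5 mM glucose. PBFI K+ probe added at final 2 μM, then compound at final 8–64 μg/mL; fluorescence read at ex 346/em 505 nm. Three independent experiments; change in fluorescence analysed by ANOVA with Tukey HSD.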"}, "[4]": {"system": "Pseudomonas aeruginosa", "test": "Antibiofilm activity against Pseudomonas aeruginosa ATCC 27853 established catheter-associated biofilm model at 40 times MIC after 72 hrs relative to control", "assay_type": "functional"}, "[5]": {"system": "Escherichia coli", "test": "Antibacterial activity against Escherichia coli ATCC 25922 after 18 to 20 hrs in presence of 95% serum by broth microdilution method", "assay_type": "functional", "summary_of_the_method": "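Same microdilution with human serum as medium: compound 2-fold diluted in 100% serum, mixed 1:1 with 90% serum holding ~1.5 × 10^5 CFU/mL, giving 95% serum and final 0.5–64 μg/mL. MIC read as no visible growth after incubation as for the broth test.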"}, "[6]": {"system": "Escherichia coli", "test": "Antibacterial activity against Escherichia coli ATCC 25922 in presence of 100% serum after 6 hrs by broth microdilution method", "assay_type": "functional", "details": "ATCC 25922, 6 h", "summary_of_the_method": "(§4)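 Serum stability: compound added to 100% human serum at final 64 μg/mL, held at 37 °C, sampled at 0, 6, 12 and 24 h. […] Residual activity compared with untreated control.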"}, "[7]": {"system": "Klebsiella pneumoniae", "test": "Antibacterial activity against carbapenem-resistant Klebsiella pneumoniae clinical isolate expressing beta-lactamase NDM, OXA-181 after 18 to 20 hrs by broth microdilution method", "assay_type": "functional", "summary_of_the_method": "(§5)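 Broth microdilution in tryptic soy broth: 2-fold dilutions mixed 1:1 with ~1.5 × 10^5 CFU/mL bacterial suspension in TSB, final 0.5–32 μg/mL, 37 °C for 18–20 h. MIC = lowest concentration with no visible growth. At least three independent experiments, one replicate each.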"}, "[8]": {"system": "Staphylococcus aureus", "test": "Antibacterial activity against methicillin-resistant Staphylococcus aureus LAC", "assay_type": "functional"}, "[9]": {"system": "Escherichia coli", "test": "Antibacterial activity against Escherichia coli ATCC 25922 in presence of 100% serum measured immediately post compound addition in serum by broth microdilution method", "assay_type": "functional", "summary_of_the_method": "as §4"}, "[10]": {"system": "Klebsiella pneumoniae", "test": "Antibacterial activity against polymyxin-resistant Klebsiella pneumoniae AR 0109 after 18 to 20 hrs by broth microdilution method"}, "[11]": {"system": "Pseudomonas aeruginosa", "test": "Bactericidal activity against Pseudomonas aeruginosa ATCC 27853 at 16 ug/ml after 2 hrs by time-kill assay relative to control", "assay_type": "functional", "summary_of_the_method": "as §2"}, "[12]": {"system": "Pseudomonas aeruginosa", "test": "Antibacterial activity against Pseudomonas aeruginosa ATCC 27853 after 18 to 20 hrs by broth microdilution method", "assay_type": "functional", "summary_of_the_method": "(§6)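 Broth microdilution in tryptic soy broth: 2-fold dilutions mixed 1:1 with ~1.5 × 10^5 CFU/mL inoculum, final 0.5–32 μg/mL; 37 °C, 18–20 h. MIC taken as lowest concentration giving no visible growth. At least three independent experiments, one replicate each.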"}, "[13]": {"system": "Pseudomonas aeruginosa", "test": "Induction of cytoplasmic membrane damage in Pseudomonas aeruginosa ATCC 27853 assessed as intracellular potassium ion release at 32 to 64 ug/ml by PBFI probe-based fluorescence assay", "assay_type": "functional, cell-based", "summary_of_the_method": "as §3"}, "[14]": {"system": "Enterobacter cloacae", "test": "Antibacterial activity against carbapenem-resistant Enterobacter cloacae clinical isolate expressing beta-lactamase NDM after 18 to 20 hrs by broth microdilution method", "assay_type": "functional", "summary_of_the_method": "as §5"}, "[15]": {"system": "Escherichia coli", "test": "Antibacterial activity against polymyxin-resistant Escherichia coli UAMS-ECPR2 after 18 to 20 hrs by broth microdilution method", "assay_type": "functional", "summary_of_the_method": "as §5"}, "[16]": {"system": "Escherichia coli", "test": "Antibacterial activity against Escherichia coli ATCC 25922 in presence of 100% serum after 24 hrs by broth microdilution method", "assay_type": "functional", "details": "ATCC 25922, 24 h", "summary_of_the_method": "as §4"}, "[17]": {"system": "Staphylococcus aureus", "test": "Antibacterial activity against methicillin-resistant Staphylococcus aureus ATCC 43300 after 18 to 20 hrs by broth microdilution method", "assay_type": "functional", "summary_of_the_method": "as §5"}, "[18]": {"system": "Pseudomonas aeruginosa", "test": "Bactericidal activity against Pseudomonas aeruginosa ATCC 27853 at 16 ug/ml after 60 mins in presence of LPS", "assay_type": "functional", "summary_of_the_method": "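P. aeruginosa at ~10^6 CFU/mL in TSB with E. coli O111:B4 LPS (final 10, 25, 50 or 100 μg/mL), then compound at final 16 μg/mL. Incubated 37 °C, 200 rpm, 60 min; survivors counted on TSA. Three independent experiments, one replicate each.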"}, "[19]": {"system": "Pseudomonas aeruginosa", "test": "Bactericidal activity against Pseudomonas aeruginosa ATCC 27853 at 16 to 32 ug/ml after 24 hrs by time-kill assay", "assay_type": "functional", "summary_of_the_method": "as §2"}, "[20]": {"system": "Pseudomonas aeruginosa", "test": "Bactericidal activity against Pseudomonas aeruginosa ATCC 27853", "assay_type": "functional", "details": "read-out: MBC99.9", "summary_of_the_method": "as §1"}, "[21]": {"system": "Staphylococcus aureus", "test": "Bactericidal activity against Staphylococcus aureus ATCC 29213 at 32 ug/ml after 4 hrs by time-kill assay relative to control", "assay_type": "functional", "summary_of_the_method": "as §2"}, "[22]": {"system": "Staphylococcus aureus", "test": "Bactericidal activity against Staphylococcus aureus ATCC 29213 at 8 ug/ml after 24 hrs by time-kill assay", "assay_type": "functional", "summary_of_the_method": "as §2"}, "[23]": {"system": "Staphylococcus aureus", "test": "Antibacterial activity against Staphylococcus aureus ATCC 29213 after 18 to 20 hrs by broth microdilution method", "assay_type": "functional", "summary_of_the_method": "as §6"}, "[24]": {"system": "Pseudomonas aeruginosa", "test": "Bactericidal activity against Pseudomonas aeruginosa ATCC 27853 at 32 ug/ml after 2 hrs by time-kill assay relative to control", "assay_type": "functional", "summary_of_the_method": "as §2"}, "[25]": {"system": "Staphylococcus aureus", "test": "Bactericidal activity against Staphylococcus aureus ATCC 29213 at 32 ug/ml after 60 mins in presence of LTA", "assay_type": "functional", "summary_of_the_method": "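S. aureus at ~10^6 CFU/mL mixed with S. aureus LTA (final 10, 25, 50 or 100 μg/mL), then compound at final 32 μg/mL. Incubated 37 °C, 200 rpm, 60 min; survivors counted on TSA. Four independent experiments, one replicate each.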"}, "[26]": {"system": "Staphylococcus aureus", "test": "Bactericidal activity against methicillin-resistant Staphylococcus aureus ATCC 43300", "assay_type": "functional", "details": "read-out: MBC99.9", "summary_of_the_method": "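MBC taken at the end of the MIC test: 50 μL from each well without visible growth plated on tryptic soy agar. MBC = lowest concentration giving ≥99.9% reduction in viable cells relative to the initial inoculum. Three independent experiments, one replicate each.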"}, "[27]": {"system": "Enterococcus faecium", "test": "Antibacterial activity against Enterococcus faecium ATCC 19434 after 18 to 20 hrs by broth microdilution method", "assay_type": "functional", "summary_of_the_method": "as §6"}, "[28]": {"system": "Pseudomonas aeruginosa", "test": "Induction of cytoplasmic membrane depolarization in Pseudomonas aeruginosa ATCC 27853 at >= 16 ug/ml by DiSC3(5) probe-based fluorescence assay", "assay_type": "functional"}, "[29]": {"system": "Escherichia coli", "test": "Antibacterial activity against Escherichia coli ATCC 25922 in presence of 100% serum after 12 hrs by broth microdilution method", "assay_type": "functional", "details": "ATCC 25922, 12 h", "summary_of_the_method": "as §4"}, "[30]": {"system": "Staphylococcus aureus", "test": "Antibiofilm activity against methicillin-resistant Staphylococcus aureus LAC established catheter-associated biofilm model at 20 times MIC after 72 hrs relative to control", "assay_type": "functional"}},
  "note": "Active and inactive are the calls of the source. The rule behind the calls is not given here. Non-standard residues stand in square brackets, D forms with d. Residues, ends and D or L forms follow the SMILES beside them. Cha = N[C@@H](CC1CCCCC1)C(=O)O; Dab = NCC[C@H](N)C(=O)O",
  "data": [
    {"molecule": "CC(C)C[C@H](NC(=O)[C@@H](Cc1ccccc1)NC(=O)[C@H](CCN)NC(=O)[C@H](Cc1ccccc1)NC(=O)[C@H](CCN)NC(=O)[C@@H](N)CC1CCCCC1)C(=O)N[C@@H](CCN)C(=O)N[C@H](CC(C)C)C(=O)N[C@@H](Cc1ccccc1)C(=O)N[C@@H](CO)C(N)=O", "note": "(H-[Cha][Dab]F[Dab][dF]L[Dab][dL]FS-NH2)", "values": [
      {"measurement": "MBC", "setting": "[1]", "value": 4, "unit": "µg/mL"},
      {"measurement": "Activity", "setting": "[2]", "value": 2.2, "unit": "deltalog10CFU/ml"},
      {"measurement": "Activity", "setting": "[3]", "value": "Active"},
      {"measurement": "Activity", "setting": "[4]", "value": 2.6, "unit": "deltalog10CFU/ml"},
      {"measurement": "MIC", "setting": "[5]", "value": 8, "unit": "µg/mL"},
      {"measurement": "MIC", "setting": "[6]", "value": "4 to 8", "unit": "µg/mL"},
      {"measurement": "MIC", "setting": "[7]", "value": "0.5 to 2", "unit": "µg/mL"},
      {"measurement": "MIC", "setting": "[8]", "value": 8, "unit": "µg/mL"},
      {"measurement": "MIC", "setting": "[9]", "value": "4 to 8", "unit": "µg/mL"},
      {"measurement": "MIC", "setting": "[10]", "value": "4 to 8", "unit": "µg/mL"},
      {"measurement": "Activity", "setting": "[11]", "value": 3.7, "unit": "deltalog10CFU/ml"},
      {"measurement": "MIC", "setting": "[12]", "value": "0.5 to 1", "unit": "µg/mL"},
      {"measurement": "Activity", "setting": "[13]", "value": "Active"},
      {"measurement": "MIC", "setting": "[14]", "value": 0.5, "unit": "µg/mL"},
      {"measurement": "MIC", "setting": "[15]", "value": "< 0.5", "unit": "µg/mL"},
      {"measurement": "MIC", "setting": "[16]", "value": 8, "unit": "µg/mL"},
      {"measurement": "MIC", "setting": "[17]", "value": 4, "unit": "µg/mL"},
      {"measurement": "Activity", "setting": "[18]", "value": "inactive"},
      {"measurement": "Activity", "setting": "[19]", "value": "Active"},
      {"measurement": "MBC", "setting": "[20]", "value": "2 to 4", "unit": "µg/mL"},
      {"measurement": "Activity", "setting": "[21]", "value": 5.4, "unit": "deltalog10CFU/ml"},
      {"measurement": "Activity", "setting": "[22]", "value": "inactive"},
      {"measurement": "MIC", "setting": "[23]", "value": "2 to 4", "unit": "µg/mL"},
      {"measurement": "Activity", "setting": "[24]", "value": 5.1, "unit": "deltalog10CFU/ml"},
      {"measurement": "Activity", "setting": "[25]", "value": "inactive"},
      {"measurement": "MBC", "setting": "[26]", "value": 8, "unit": "µg/mL"},
      {"measurement": "MIC", "setting": "[27]", "value": 8, "unit": "µg/mL"},
      {"measurement": "Activity", "setting": "[28]", "value": "Active"},
      {"measurement": "MIC", "setting": "[29]", "value": "4 to 8", "unit": "µg/mL"},
      {"measurement": "Activity", "setting": "[30]", "value": 5, "unit": "deltalog10CFU/ml"}
    ]}
  ]
}
